Reference: ChEMBL document CHEMBL1155438, “Design and syntheses of permethyl ningalin B analogues: potent multidrug resistance (MDR) reversal agents of cancer cells” (J Med Chem, 2010)
Calls of active or inactive are those of the source. No cut-off for these calls is given here.

Key:
[1] = target: T1, ATP-dependent translocase ABCB1 (Homo sapiens, UniProt P08183); experiment: Inhibition of P-gp-mediated paclitaxel-resistance in P-glycoprotein-expressing human LCC-6 cells assessed as fold decrease in paclitaxel IC50 for cytotoxic activity at 1 uM after 5 days by MTS assay relative to control; format: cell-based; conditions: lcc-6, 120 h
T1 sequence (P08183 whole entry): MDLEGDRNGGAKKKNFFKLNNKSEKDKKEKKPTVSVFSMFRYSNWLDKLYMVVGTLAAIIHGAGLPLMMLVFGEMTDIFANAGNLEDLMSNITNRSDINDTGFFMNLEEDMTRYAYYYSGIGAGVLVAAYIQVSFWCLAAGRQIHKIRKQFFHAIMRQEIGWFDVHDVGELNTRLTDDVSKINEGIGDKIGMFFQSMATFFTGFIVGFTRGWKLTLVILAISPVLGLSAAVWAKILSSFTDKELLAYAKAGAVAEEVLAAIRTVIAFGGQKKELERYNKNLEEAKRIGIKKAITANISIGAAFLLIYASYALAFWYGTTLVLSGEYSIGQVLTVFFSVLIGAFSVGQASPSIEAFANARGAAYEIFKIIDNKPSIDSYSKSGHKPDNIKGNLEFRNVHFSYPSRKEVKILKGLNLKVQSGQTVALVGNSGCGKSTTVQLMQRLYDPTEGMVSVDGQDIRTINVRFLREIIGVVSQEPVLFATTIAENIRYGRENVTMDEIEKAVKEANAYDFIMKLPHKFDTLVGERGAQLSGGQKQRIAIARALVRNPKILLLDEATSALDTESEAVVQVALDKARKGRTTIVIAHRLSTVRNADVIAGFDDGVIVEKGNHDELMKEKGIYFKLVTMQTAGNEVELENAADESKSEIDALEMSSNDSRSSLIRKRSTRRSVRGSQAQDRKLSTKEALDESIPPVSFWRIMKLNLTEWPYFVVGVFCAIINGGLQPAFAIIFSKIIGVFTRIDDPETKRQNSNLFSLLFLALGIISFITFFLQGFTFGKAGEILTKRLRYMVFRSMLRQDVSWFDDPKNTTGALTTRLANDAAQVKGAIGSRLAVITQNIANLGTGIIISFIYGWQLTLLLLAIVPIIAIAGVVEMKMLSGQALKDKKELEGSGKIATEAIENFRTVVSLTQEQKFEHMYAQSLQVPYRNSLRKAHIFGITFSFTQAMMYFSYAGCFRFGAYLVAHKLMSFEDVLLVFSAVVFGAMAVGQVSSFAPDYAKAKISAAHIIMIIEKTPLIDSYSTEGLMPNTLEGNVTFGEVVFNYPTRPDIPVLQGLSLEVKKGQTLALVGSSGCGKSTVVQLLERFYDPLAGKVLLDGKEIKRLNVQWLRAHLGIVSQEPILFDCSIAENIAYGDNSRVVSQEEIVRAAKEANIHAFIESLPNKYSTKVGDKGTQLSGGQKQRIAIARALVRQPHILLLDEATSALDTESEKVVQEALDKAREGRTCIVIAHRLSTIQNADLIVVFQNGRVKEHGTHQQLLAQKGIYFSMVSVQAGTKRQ
Outline: (§1)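 ABCB1-transfected LCC6MDR cells (6000 per well) given serial paclitaxel, doxorubicin or vincristine with or without 1 μM modulator for 5 days at 37 °C. MTS/PMS added for 2 h, absorbance 490 nm. IC50 from dose-response curves. RF = IC50 without modulator / IC50 with modulator; mean ± SEM.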

[2] = Cytotoxicity against multidrug-resistant human LCC-6 cells after 3 days by MTS assay; format: cell-based; conditions: LCC-6, 72 h
L929 = experiment: Cytotoxicity against mouse L929 cells after 3 days by MTS assay; format: cell-based; conditions: L929, 72 h
[3] = Cytotoxicity against wild type human LCC-6 cells after 3 days by MTS assay; format: cell-based; conditions: LCC-6, 72 h
[4] = target: T1, ATP-dependent translocase ABCB1; experiment: Inhibition of P-gp-mediated paclitaxel-resistance in P-glycoprotein-expressing human LCC-6 cells assessed as fractional inhibitory concentration index at 0.5 uM after 5 days by MTS assay in presence of 1-(3,4,5-Trimethoxybenzyl)-3,4-bis(3,4-dimethoxyphenyl)-1H-pyrrole-2,5-dione; format: cell-based; conditions: lcc-6, 120 h
Outline: (§2)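 LCC6MDR cells (6000 per well) given two modulators at 0.5 μM each, with serial paclitaxel, doxorubicin or vincristine, for 5 days at 37 °C. IC50 by MTS absorbance at 490 nm. FIC values come from IC50 relative to each modulator alone at 1 μM, and FICI is the sum (modified Chou–Talalay). Synergy: FICI ≤0.5; additive: 0.5–4; antagonism: >4.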

[5] = target: T1, ATP-dependent translocase ABCB1; experiment: Inhibition of P-gp-mediated doxorubicin-resistance in P-glycoprotein-expressing human LCC-6 cells assessed as fold decrease in doxorubicin IC50 for cytotoxic activity at 1 uM after 5 days by MTS assay; format: cell-based; conditions: lcc-6, 120 h; outline: as §1
[6] = target: T1, ATP-dependent translocase ABCB1; experiment: Inhibition of P-gp-mediated vincristine-resistance in P-glycoprotein-expressing human LCC-6 cells assessed as fold decrease in vincristine IC50 for cytotoxic activity at 1 uM after 5 days by MTS assay; format: cell-based; conditions: lcc-6, 120 h; outline: as §1
[7] = target: T1, ATP-dependent translocase ABCB1; experiment: Inhibition of P-gp-mediated doxorubicin-resistance in P-glycoprotein-expressing human LCC-6 cells assessed as fractional inhibitory concentration index at 0.5 uM after 5 days by MTS assay in presence of 1-(3,4,5-Trimethoxybenzyl)-3,4-bis(3,4-dimethoxyphenyl)-1H-pyrrole-2,5-dion; format: cell-based; conditions: lcc-6, 120 h; outline: as §2
[8] = target: T1, ATP-dependent translocase ABCB1; experiment: Inhibition of P-gp-mediated vincristine-resistance in P-glycoprotein-expressing human LCC-6 cells assessed as fractional inhibitory concentration index at 0.5 uM after 5 days by MTS assay in presence of 1-(3,4,5-Trimethoxybenzyl)-3,4-bis(3,4-dimethoxyphenyl)-1H-pyrrole-2,5-dione; format: cell-based; conditions: lcc-6, 120 h; outline: as §2
LCC-6 = experiment: Increase in doxorubicin concentration in wild type human LCC-6 cells at 3 uM after 150 mins by spectrofluorimetry; format: functional, cell-based
Outline: (§3)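 Cells (1 × 10⁶ LCC6 or LCC6MDR) incubated with 20 μM doxorubicin plus modulator for 150 min at 37 °C; 0.4% DMSO as negative control. Cells washed in cold PBS pH 7.4 and lysed in 0.75 M HCl/0.2% Triton X-100 in isopropanol. Supernatant doxorubicin fluorescence read at ex 460/em 610 nm. Duplicate, repeated twice; mean ± SEM.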

[9] = target: T1, ATP-dependent translocase ABCB1; experiment: Inhibition of P-gp-mediated doxorubicin-resistance in P-glycoprotein-expressing human LCC-6 cells assessed as increase in intracellular doxorubicin accumulation at 3 uM after 150 mins by spectrofluorimetry relative to control; format: cell-based; conditions: lcc-6, 2.5 h; outline: as §3
[10] = target: T1, ATP-dependent translocase ABCB1; experiment: Inhibition of P-gp-mediated doxorubicin-resistance in P-glycoprotein-expressing human LCC-6 cells assessed as increase in intracellular doxorubicin accumulation at 0.25 to 3 uM after 150 mins by spectrofluorimetry; format: cell-based; conditions: lcc-6, 2.5 h; outline: as §3
[11] = target: T1, ATP-dependent translocase ABCB1; experiment: Inhibition of P-gp-mediated doxorubicin-resistance in P-glycoprotein-expressing human LCC-6 cells assessed as increase in intracellular doxorubicin accumulation at 8 to 16 uM after 150 mins by spectrofluorimetry; format: cell-based; conditions: lcc-6, 2.5 h; outline: as §3
[12] = Noncompetitive inhibition of P-gp-mediated doxorubicin transport in multidrug-resistant human LCC-6 cells after 150 mins by dixon plot analysis; format: cell-based
Outline: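 LCC6MDR cells (1 × 10⁶) incubated with doxorubicin at 1.5, 4.4, 13.3 or 40 μM and modulator at 0, 0.5, 1 or 2 μM for 150 min at 37 °C. Lysis and fluorescence done as in the accumulation assay. Ki taken from a Dixon plot of reciprocal retention rate vs modulator concentration. Slope replot vs 1/[doxorubicin] used to assign mechanism. Two to four experiments.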

[13] = target: T1, ATP-dependent translocase ABCB1; experiment: Inhibition of P-gp-mediated paclitaxel-resistance in P-glycoprotein-expressing human LCC-6 cells assessed as fractional inhibitory concentration index at 0.5 uM after 5 days by fraction affected plot assay in presence of 1-(3,4,5-Trimethoxybenzyl)-3,4-bis(3,4-dimethoxyphenyl)-1H-pyrrole-2,5-dione; format: cell-based; conditions: lcc-6, 120 h

Structure (SMILES)	fold change (FC) [1]	IC50 [2] [µM]	IC50 (L929) [µM]	IC50 [3] [µM]	other results
COc1ccc(C2=C(c3ccc(OC)c(OC)c3)C(=S)N(Cc3ccccc3)C2=O)cc1OC	3.4	> 100	> 100		
COc1ccc(CCN2C(=O)C(c3ccc(OC)c(OC)c3)=C(c3ccc(OC)c(OC)c3)C2=O)cc1OC	6.9	> 100	> 100	> 100	
COc1ccc(C(=O)CN2C(=O)C(c3ccc(OC)c(OC)c3)=C(c3ccc(OC)c(OC)c3)C2=O)cc1	9.9	90	> 100	> 100	fractional inhibitory concentration index (FICI) [4]: 0.42; fold change (FC) [5]: 5.2; fold change (FC) [6]: 9.3; fractional inhibitory concentration index (FICI) [7]: 1.26; fractional inhibitory concentration index (FICI) [8]: 0.89; Activity (LCC-6): inactive; fold change (FC) [9]: 2.1; Activity [10]: Active; Activity [11]: Not Active; Ki [12]: 5.4 µM; fractional inhibitory concentration index (FICI) [13]: 0.42
COc1ccc(CN2C(=O)C(c3ccc(OC)c(OC)c3)=C(c3ccc(OC)c(OC)c3)C2=O)cc1OC	12.4	> 100	> 100	> 100	fractional inhibitory concentration index (FICI) [4]: 2.21; fractional inhibitory concentration index (FICI) [13]: 2.21
COc1ccc(C2=C(c3ccc(OC)c(OC)c3)C(=O)N(CCCc3cc(OC)c(OC)c(OC)c3)C2=O)cc1OC	4.7	> 100	> 100	> 100	
COc1ccc(C2=C(c3ccc(OC)c(OC)c3)C(=O)N(CCN3C(=O)C(c4ccc(OC)c(OC)c4)=C(c4ccc(OC)c(OC)c4)C3=O)C2=O)cc1OC	1.4	> 100	> 100		
COc1ccc(C(=O)CN2C(=O)C(c3ccc(OC)c(OC)c3)=C(c3ccc(OC)c(OC)c3)C2=O)cc1OC	8.2	> 100	> 100	> 100	fractional inhibitory concentration index (FICI) [4]: 2.05; fractional inhibitory concentration index (FICI) [13]: 2.05
COc1ccc(C2=C(c3ccc(OC)c(OC)c3)C(=S)N(CCc3cc(OC)c(OC)c(OC)c3)C2=O)cc1OC	2.8				
COc1ccc(C2=C(c3ccc(OC)c(OC)c3)C(=O)N(Cc3cc(OC)c(OC)c(OC)c3)C2=O)cc1OC	18.2	> 100	> 100	> 100	fold change (FC) [5]: 9.5; fold change (FC) [6]: 14.6; Activity (LCC-6): inactive; fold change (FC) [9]: 3; Activity [10]: Active; Activity [11]: Not Active; Ki [12]: 5.5 µM
COc1ccc(C2=C(c3ccc(OC)c(OC)c3)C(=O)N(C/C=C/c3cc(OC)c(OC)c(OC)c3)C2=O)cc1OC	6.2	> 100	> 100	> 100	
COc1ccc(C2=C(c3ccc(OC)c(OC)c3)C(=O)N(CCCN3C(=O)C(c4ccc(OC)c(OC)c4)=C(c4ccc(OC)c(OC)c4)C3=O)C2=O)cc1OC	5.2	> 100	> 100	> 100	
COc1ccc(CN2C(=O)C(c3ccc(OC)c(OC)c3)=C(c3ccc(OC)c(OC)c3)C2=O)cc1	9.3	> 100	> 100	> 100	
COc1ccc(-c2cn(Cc3cc(OC)c(OC)c(OC)c3)c(OCc3cc(OC)c(OC)c(OC)c3)c2-c2ccc(OC)c(OC)c2)cc1OC	1.6	> 100	> 100	> 100	
COc1ccc(CCN2C(=O)C(c3ccc(OC)c(OC)c3)=C(c3ccc(OC)c(OC)c3)C2=O)cc1	10.7	18	21.6	32.5	fractional inhibitory concentration index (FICI) [4]: 1.61; fractional inhibitory concentration index (FICI) [13]: 1.61
COc1ccc(C2=C(c3ccc(OC)c(OC)c3)C(=O)N(CC(=O)c3ccccc3)C2=O)cc1OC	3.9	> 100	> 100		
COc1ccc(C2=C(c3ccc(OC)c(OC)c3)C(=O)N(CCc3cc(OC)c(OC)c(OC)c3)C2=O)cc1OC	4.5	> 100	> 100	> 100	
COc1ccc(C2=C(c3ccc(OC)c(OC)c3)C(=O)N(CCc3ccccc3)C2=O)cc1OC	3.6	> 100	> 100		
C/C=C/C[C@@H](C)C(=O)[C@H]1C(=O)N[C@@H](C(C)C)C(=O)N(C)CC(=O)N(C)[C@@H](CC(C)C)C(=O)N[C@@H](C(C)C)C(=O)N(C)[C@@H](CC(C)C)C(=O)N[C@@H](C)C(=O)N[C@H](C)C(=O)N(C)[C@@H](CC(C)C)C(=O)N(C)[C@@H](CC(C)C)C(=O)N(C)[C@@H](C(C)C)C(=O)N1C [VALSPODAR]	101.8				
COc1ccc(C2=C(c3ccc(OC)c(OC)c3)C(=O)N(CCO)C2=O)cc1OC	1.8	84	> 100		
COc1ccc(C2=C(c3ccc(OC)c(OC)c3)C(=O)N(Cc3ccccc3)C2=O)cc1OC	7.9				
COc1ccc(C2=C(c3ccc(OC)c(OC)c3)C(=O)N(CN3C(=O)C(c4ccc(OC)c(OC)c4)=C(c4ccc(OC)c(OC)c4)C3=O)C2=O)cc1OC	8	> 100	> 100	> 100	
